{"data": "Experimental data gathered from unrelated publications", "EGFR T790M": "Epidermal growth factor receptor (EGFR, Homo sapiens, UniProt P00533, T790M)", "EGFR L858R/T790M": "Epidermal growth factor receptor (EGFR, Homo sapiens, UniProt P00533, L858R/T790M)", "EGFR L858R": "Epidermal growth factor receptor (EGFR, Homo sapiens, UniProt P00533, L858R)", "EGFR G719S": "Epidermal growth factor receptor (EGFR, Homo sapiens, UniProt P00533, G719S)", "EGFR": "Epidermal growth factor receptor (EGFR, Homo sapiens, UniProt P00533)", "EGFR del746-750": "Epidermal growth factor receptor (EGFR, Homo sapiens, UniProt P00533, del746-750)", "EGFR L861Q": "Epidermal growth factor receptor (EGFR, Homo sapiens, UniProt P00533, L861Q)", "EGFR del747-750/T751S": "Epidermal growth factor receptor (EGFR, Homo sapiens, UniProt P00533, del747-750/T751S)"}
{"SMILES": "O=C1CCc2cc(Nc3cc(OC4CCOCC4)c([N+](=O)[O-])cc3Cl)ccc2N1", "target": "EGFR T790M", "assay": "cell-free assay, competition with immobilised ligand", "setting": "1 µM", "quantity": "remaining binding", "value": "85%"}
{"SMILES": "CCC(=O)Nc1cc(Nc2nc(N3CCc4sccc4C3)c3cccnc3n2)c(OC)cc1N1CCN(CC)CC1", "target": "EGFR L858R/T790M", "assay": "enzyme activity, inhibitor, ELISA", "setting": "0.1 µM", "quantity": "inhibition", "value": "19.2%"}
{"SMILES": "c1ccc(N2CCN(Cc3nc4ccccc4[nH]3)CC2)nc1", "target": "EGFR L858R", "assay": "cell-free assay, competition with immobilised ligand", "setting": "1 µM", "quantity": "remaining binding", "value": "100%"}
{"SMILES": "c1cnn2ncc(-c3ccnc(N4CCC45COC5)n3)c2c1", "target": "EGFR G719S", "assay": "binding", "setting": "1 µM", "quantity": "remaining binding", "value": "100%"}
{"SMILES": "O=C(Nc1cccnn1)N1CCC(=Cc2cccc(Oc3ccc(C(F)(F)F)cn3)c2)CC1", "target": "EGFR L858R/T790M", "assay": "cell-free assay, competition with immobilised ligand", "setting": "1 µM", "quantity": "remaining binding", "value": "99%"}
{"SMILES": "COc1cc(N(C)CCN(C)C)c(NC(=O)C=C(C)C)cc1Nc1nc(Nc2cnn(C)c2)c2sccc2n1", "target": "EGFR L858R/T790M", "assay": "enzyme activity, inhibitor, ELISA", "setting": "0.1 µM", "quantity": "inhibition", "value": "25.1%"}
{"SMILES": "CN(C)C(=O)Cn1cc(-c2nc(C3(c4ccc(-c5cnc(N)nc5)cc4)CC3)no2)cn1", "target": "Epidermal growth factor receptor (EGFR, Homo sapiens, UniProt P00533, A750P/del747-749)", "assay": "cell-free assay, competition with immobilised ligand", "setting": "1 µM", "quantity": "remaining binding", "value": "80%"}
{"SMILES": "CC(C)[C@@H]1NC(=O)CC(c2ccccc2)NC(=O)CC(CCC(N)=O)NC(=O)[C@H](Cc2ccc(O)cc2)NC(=O)[C@H](Cc2ccc(O)cc2)NC(=O)[C@H](Cc2ccccc2)NC(=O)[C@@H](Cc2ccc(O)cc2)NC(=O)CSC[C@@H](C(=O)NCC(N)=O)NC(=O)CCNC(=O)[C@H](CCCNC(=N)N)NC(=O)[C@H](CCCNC(=N)N)NC(=O)[C@H](Cc2ccc(O)cc2)NC(=O)[C@H](C(C)C)NC(=O)[C@H](C(C)C)NC(=O)[C@H](CC(N)=O)NC1=O (stereo partly drawn)", "target": "EGFR", "assay": "binding, SPR", "quantity": "kon", "value": "165000 M⁻¹ s⁻¹"}
{"SMILES": "F[C@@H]1CCN(c2nccc(-c3cnn4ncccc34)n2)C1", "target": "EGFR L858R", "assay": "binding", "setting": "1 µM", "quantity": "remaining binding", "value": "89%"}
{"SMILES": "O=C(Nc1cnc(Oc2ccc(F)cc2)nc1)N1CCc2ncccc2[C@@H]1c1ccc(F)cc1", "target": "EGFR del746-750", "assay": "cell-free assay, competition with immobilised ligand", "setting": "1 µM", "quantity": "remaining binding", "value": "100%"}
{"SMILES": "CC(C)c1ccc(NC(=O)c2cccs2)c(-c2nc3ccccc3[nH]c2=O)c1", "target": "EGFR", "assay": "enzyme activity, inhibitor", "setting": "1 µM", "quantity": "activity vs control", "value": "93%"}
{"SMILES": "CC(=O)N1CCC(c2ccc(C(=O)NC(=N)N)cc2C(F)(F)F)CC1", "target": "EGFR L861Q", "assay": "cell-free assay, competition with immobilised ligand", "setting": "1 µM", "quantity": "remaining binding", "value": "91%"}
{"SMILES": "CC/C(=N\\NC(=O)NCc1cccc(O)c1)c1ccc(O)c(C)c1O", "target": "EGFR", "assay": "enzyme activity, inhibitor", "setting": "0.1 µM", "quantity": "inhibition", "value": "4.5%"}
{"SMILES": "CCC(=O)Nc1cc(Nc2nc(N3CCc4sccc4C3)c3cccnc3n2)c(OC)cc1N1CCC(N(C)C)CC1", "target": "EGFR L858R/T790M", "assay": "enzyme activity, inhibitor, ELISA", "setting": "0.1 µM", "quantity": "inhibition", "value": "22.5%"}
{"SMILES": "Cc1ccc(NC(=O)c2ccc(CN3CCN(C)CC3)cc2)cc1Nc1nc(-c2cccnc2)cs1", "target": "EGFR", "assay": "cell-free assay", "setting": "0.5 µM", "quantity": "remaining signal", "value": "99.6%"}
{"SMILES": "COc1cc(Cl)c(C(=O)N[C@@H](CN[C@H]2CC[C@@H](N)CC2)Cc2ccc(C#N)cc2)cc1-c1ccc(CN[C@H](C)c2ccc(C)cc2)o1", "target": "EGFR", "assay": "enzyme activity, inhibitor", "setting": "1 µM", "quantity": "remaining activity", "value": "103%"}
{"SMILES": "CNC(=O)[C@@H]1CC[C@@H](n2c(-c3ccc4cnccc4c3)nc3ccc(C(=O)NCc4cccc(C(N)=O)c4)cc32)C1", "target": "EGFR T790M", "assay": "binding, competition with immobilised ligand", "setting": "1 µM", "quantity": "remaining binding", "value": "72%"}
{"SMILES": "Cc1cnn2ncc(-c3ccnc(N(C)C)n3)c2c1", "target": "EGFR G719S", "assay": "binding", "setting": "1 µM", "quantity": "remaining binding", "value": "100%"}
{"SMILES": "COc1cc2ncnc(Nc3ccc(Oc4ccccc4)cc3C)c2cc1OC", "target": "EGFR", "assay": "enzyme activity, inhibitor", "setting": "1 µM", "quantity": "inhibition", "value": "89%"}
{"SMILES": "O=C(c1ccc(Nc2nccc(-c3cc4ccccc4s3)n2)cc1)N1CCC(N2CCCC2)CC1", "target": "EGFR G719S", "assay": "binding, competition with immobilised ligand", "setting": "1 µM", "quantity": "remaining binding", "value": "94%"}
{"SMILES": "Cc1cnc(NC2CCOCC2)nc1-n1cnc(C(=O)NC(CN)c2cc(F)cc(Cl)c2)c1 (stereo not drawn)", "target": "EGFR L858R/T790M", "assay": "enzyme activity, inhibitor, radiometric", "setting": "1 µM", "quantity": "remaining activity", "value": "109%"}
{"SMILES": "CNCc1ccccc1-c1csc([C@H](C)Nc2nc(C)nc3cc(OC)c(OC)cc23)c1", "target": "EGFR L858R/T790M", "assay": "cell-free assay, competition with immobilised ligand", "setting": "1 µM", "quantity": "remaining binding", "value": "87%"}
{"SMILES": "Cc1cc(NC(=O)c2cccc3cc(-c4cccc5[nH]nc(N)c45)ccc23)ccc1F", "target": "EGFR T790M", "assay": "enzyme activity, inhibitor", "setting": "0.1 µM", "quantity": "activity vs control", "value": "98%"}
{"SMILES": "CCN(CC)CCNC(=O)c1c(C)[nH]c(/C=C2\\C(=O)Nc3ccc(Cl)cc32)c1C", "target": "EGFR", "assay": "cell-free assay", "setting": "0.5 µM", "quantity": "remaining signal", "value": "97%"}
{"SMILES": "COc1cc2ncnc3c2cc1OCCOCCOc1c(Cl)cccc1N3", "target": "EGFR del746-750", "assay": "enzyme activity, inhibitor, radiometric", "setting": "1 µM", "quantity": "remaining activity", "value": "15%"}
{"SMILES": "COc1cc2ncnc(Nc3ccc(Oc4ccccc4)c(C)c3C)c2cc1OC", "target": "EGFR L858R", "assay": "enzyme activity, inhibitor", "setting": "1 µM", "quantity": "inhibition", "value": "65%"}
{"SMILES": "COc1cc(-c2cc(-c3ccc(N4CCNCC4)cc3)cnc2N)cc(OC)c1OC", "target": "EGFR L861Q", "assay": "enzyme activity, inhibitor", "setting": "1 µM", "quantity": "inhibition", "value": "33%"}
{"SMILES": "O=C(NCCCN1CCOCC1)c1ccc(Nc2nccc(-c3cc4ccccc4s3)n2)cc1", "target": "EGFR del747-750/T751S", "assay": "binding, competition with immobilised ligand", "setting": "1 µM", "quantity": "remaining binding", "value": "100%"}
{"SMILES": "Cc1sc(C(=O)NC2COC2)cc1-n1cc(NC(=O)Nc2c(F)cccc2Cl)cn1", "target": "EGFR", "assay": "enzyme activity, inhibitor", "setting": "10 µM", "quantity": "remaining activity", "value": "98.5%"}
{"SMILES": "Nc1ncnc2occ(-c3ccc(NC(=O)Nc4cc(C(F)(F)F)ccc4F)cc3)c12", "target": "EGFR L858R", "assay": "cell-free assay", "setting": "20 µM", "quantity": "remaining signal", "value": "19%"}
{"SMILES": "N#C/C(=C\\c1ccc(O)c(O)c1)C(=O)NCc1ccccc1", "target": "EGFR", "assay": "cell-free assay", "setting": "0.5 µM", "quantity": "remaining signal", "value": "72.4%"}
{"SMILES": "N[C@H]1CCN(c2nccc(-c3cnn4ncccc34)n2)C1", "target": "EGFR T790M", "assay": "binding", "setting": "1 µM", "quantity": "remaining binding", "value": "79%"}
{"SMILES": "O=C(c1ccc(Nc2ncc(Cl)c(-c3cc4ccccc4s3)n2)cc1)N1CCC(N2CCCC2)CC1", "target": "EGFR L858R", "assay": "binding, competition with immobilised ligand", "setting": "1 µM", "quantity": "remaining binding", "value": "81%"}
{"SMILES": "C=CC(=O)Nc1cc(Nc2nc(N3CCc4sccc4C3)c3cccnc3n2)c(OC)cc1N1CCOCC1", "target": "EGFR L858R/T790M", "assay": "enzyme activity, inhibitor, ELISA", "setting": "0.1 µM", "quantity": "inhibition", "value": "23.5%"}
{"SMILES": "Cc1ccc(NC(=O)c2ccc(C)c(C(F)(F)F)c2)cc1C#Cc1nn(C2CCC(O)CC2)c2ncnc(N)c12 (stereo not drawn)", "target": "EGFR T790M", "assay": "cell-free assay", "setting": "10 µM", "quantity": "remaining signal", "value": "4%"}
{"SMILES": "O=C(NCC1CCOCC1)c1n[nH]cc1NC(=O)c1c(F)cccc1F", "target": "EGFR L858R/T790M", "assay": "binding, competition with immobilised ligand", "setting": "1 µM", "quantity": "remaining binding", "value": "97%"}
{"SMILES": "Cc1cnc(Nc2ccc(C(=O)N3CCC(N4CCCC4)CC3)cc2)nc1-c1cc2ccccc2s1", "target": "EGFR del746-750", "assay": "binding, competition with immobilised ligand", "setting": "1 µM", "quantity": "remaining binding", "value": "100%"}
{"SMILES": "CC(C)[C@@H]1NC(=O)[C@H](CCCNC(=N)N)NC(=O)[C@H](Cc2ccc(O)cc2)NC(=O)[C@H](C(C)C)NC(=O)[C@H](C(C)C)NC(=O)[C@H](CCCNC(=N)N)NC(=O)[C@H](CC(=O)O)NC(=O)[C@H](CC(=O)O)NC(=O)CCNC(=O)[C@H](Cc2ccc(O)cc2)NC(=O)[C@H](Cc2ccc(O)cc2)NC(=O)[C@H](Cc2ccccc2)NC(=O)[C@@H](Cc2ccc(O)cc2)NC(=O)CSC[C@@H](C(=O)NCC(N)=O)NC(=O)[C@H](C)NC1=O", "target": "EGFR", "assay": "binding, SPR", "quantity": "kon", "value": "192000 M⁻¹ s⁻¹"}
{"SMILES": "Cc1ccc(C(=O)NCc2ccsc2)cc1C#Cc1cn(C(C)C)c2ncnc(N)c12", "target": "EGFR", "assay": "enzyme activity, inhibitor", "setting": "1 µM", "quantity": "activity vs control", "value": "86%"}
{"SMILES": "C[C@@H]1CCN(c2nccc(-c3cnn4ncccc34)n2)C1", "target": "EGFR L858R", "assay": "binding", "setting": "1 µM", "quantity": "remaining binding", "value": "93%"}
{"SMILES": "Cc1c(C(=O)O)cc(-c2ccc(C3CCNCC3)cc2)c2ccc(-c3ccc(C(F)(F)F)cc3)cc12", "target": "EGFR del747-750/T751S", "assay": "cell-free assay, competition with immobilised ligand", "setting": "1 µM", "quantity": "remaining binding", "value": "100%"}
{"SMILES": "CN(c1nccc(-c2cnn3ncccc23)n1)C1CC1", "target": "EGFR del746-750", "assay": "binding", "setting": "1 µM", "quantity": "remaining binding", "value": "100%"}
{"SMILES": "COc1ccc(COc2ccc(Cc3cnc(N)nc3N)cc2OC)cc1", "target": "EGFR", "assay": "cell-free assay", "setting": "0.5 µM", "quantity": "remaining signal", "value": "96.9%"}
{"SMILES": "COc1ccnn2ncc(-c3ccnc(N(C)C)n3)c12", "target": "EGFR L858R/T790M", "assay": "binding", "setting": "1 µM", "quantity": "remaining binding", "value": "93%"}
{"SMILES": "Cc1ccc(C(=O)Nc2ccc(CN3CCN(C)CC3)c(C(F)(F)F)c2)cc1C#Cc1cnc2cccnn12", "target": "EGFR", "assay": "cell-free assay", "setting": "23.5 nM", "quantity": "remaining signal", "value": "55%"}
